Source: PubChem BioAssay
Hits are enriched below; roughly 2.8% of the tested compounds scored in any of these assays.
pPAFAH inh: pPAFAH (human) enzyme inhibition; Q13093; inhibition, % at 3.39 µM; 330,000 tested, 1.5% active; AID 463082; recombinant pPAFAH, FP-rhodamine probe fluorescence polarization;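 active = inhibition above the mean inhibition across the screen plus 3 SD, cut at about 25% in these data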;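 note: inhibitors block binding of the rhodamine activity-based probe so polarization drops; 0% = enzyme with DMSO and 100% = wells lacking pPAFAH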
PAFAH1B3 inh: PAFAH1B3 (human) inhibition; recombinant PAFAH1B3, FP-rhodamine probe, fluorescence polarization; Q15102; inhibition, % at 3.39 µM; 340,000 tested, 0.28% active;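 active = inhibition above the screen-wide average of all tested compounds plus 3 SD, cut at about 25% in these data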;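 note: 0% = enzyme with DMSO only and 100% = wells lacking PAFAH1B3 protein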
Target sequence (Q15102 whole entry, looked up): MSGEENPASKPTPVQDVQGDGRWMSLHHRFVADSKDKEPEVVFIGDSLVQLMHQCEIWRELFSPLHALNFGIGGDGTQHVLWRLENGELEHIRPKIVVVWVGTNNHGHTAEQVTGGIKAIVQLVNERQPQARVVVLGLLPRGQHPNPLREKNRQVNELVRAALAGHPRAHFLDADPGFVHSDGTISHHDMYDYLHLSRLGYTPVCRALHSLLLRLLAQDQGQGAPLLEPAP
ABHD4 inh: inhibitors of mouse ABHD4. Q8VD66. inhibition, % at 8.92 µM. AID 720543. purified mABHD4, FP-Rh probe fluorescence polarization. 370,000 tested, 0.54% active;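 active = inhibition exceeding the mean over every tested compound plus 3 SD, cut at about 30% in these data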;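 note: 0% = plate median of compound wells and 100% = S159A mutant with DMSO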
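Assay system: wild-type mouse ABHD4 protein; compound: single nominal dose of 8.92 µM, 0.89% DMSO final; schedule: 45 min + 60 min at 25 °C; measured by: FP readout, ex 525 nm / em 598 nm; evaluation: % inhibition of FP-Rh probe binding versus controls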
PAFAH1B2 FP inh: blocks human PAF acetylhydrolase 1b catalytic subunit 2; P68402; recombinant PAFAH1B2, FP-rhodamine activity probe, fluorescence polarization; AID 492953; 340,000 tested, 1.2% active; inhibition, % at 3.39 µM;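 active = inhibition above the mean of all tested compounds plus 3 SD, cut at about 24% in these data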;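 note: 0% = enzyme with DMSO and 100% = wells lacking PAFAH1B2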
Target sequence (P68402 whole entry, looked up): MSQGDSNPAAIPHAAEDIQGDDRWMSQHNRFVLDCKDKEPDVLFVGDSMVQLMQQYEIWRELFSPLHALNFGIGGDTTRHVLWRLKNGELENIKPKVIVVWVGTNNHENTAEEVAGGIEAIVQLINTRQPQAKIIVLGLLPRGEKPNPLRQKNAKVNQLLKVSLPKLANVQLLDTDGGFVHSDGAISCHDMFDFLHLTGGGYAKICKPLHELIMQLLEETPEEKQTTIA
HTRA1 inh: HTRA1 (human) protease inhibition | Q92743 | recombinant HTRA1, FP-rhodamine activity-based probe, fluorescence polarization | inhibition, % at 5.96 µM | 340,000 tested, 0.5% active; in the data active = inhibition above about 36%;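 note: 0% = enzyme with DMSO and 100% = wells lacking enzyme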
PAFAH2 FP inh: inhibitors of human PAFAH2 | inhibition, % at 3.39 µM | AID 492956 | recombinant PAFAH2, FP-rhodamine activity probe, fluorescence polarization | 340,000 tested, 0.99% active;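 active = inhibition above the mean over all tested compounds plus 3 SD, cut at about 30% in these data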;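 note: inhibitors block probe labeling of enzyme so polarization drops; 0% = enzyme with DMSO and 100% = wells lacking PAFAH2 protein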
pPAFAH FP conf: confirmation of human plasma PAF acetylhydrolase (pPAFAH) inhibitors | shares compounds with pPAFAH inh | recombinant pPAFAH, FP-Rh probe fluorescence polarization | inhibition, % at 3.39 µM | 2,300 tested, 72% active | AID 463230;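 active = mean inhibition of the triplicate above the hit cutoff set for the earlier primary screen, cut at about 25% in these data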;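 note: 0% = enzyme with DMSO and 100% = wells lacking pPAFAH enzyme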
Numbers without * were called inactive.

What do the screens show for `CC(C)(C)C(=O)Nc1scc(-c2ccc(-c3ccccc3)cc2)c1C(=O)O`?
pPAFAH inh: 42.6*; PAFAH1B3 inh: 0.9; ABHD4 inh: -43.7; PAFAH1B2 FP inh: 7.8; HTRA1 inh: -8.0; PAFAH2 FP inh: 0.1; pPAFAH FP conf: 24.8*

What do the screens show for `CSc1ccc(COC(=O)c2cc([N+](=O)[O-])ccc2N2CCOCC2)cc1`?
pPAFAH inh: 40.3*; PAFAH1B3 inh: 0.2; ABHD4 inh: -12.0; PAFAH1B2 FP inh: 8.2; HTRA1 inh: -14.5; PAFAH2 FP inh: 1.2; pPAFAH FP conf: 42.2*

How did CCn1c(COc2ccc(C)cc2)nnc1SCC(=O)c1ccc(-c2ccccc2)cc1 do in these assays?
ABHD4 inh: -8.3

What do the screens show for `COc1cc(/C=N/NC(=O)c2cccc([N+](=O)[O-])c2)cc(OC)c1O`?
pPAFAH inh: 4.8; PAFAH1B3 inh: 7.8; ABHD4 inh: 8.8; PAFAH1B2 FP inh: 5.3; HTRA1 inh: 7.4; PAFAH2 FP inh: 2.0

What do the screens show for `CCOC(=O)Cc1cc(=O)n(-c2nc3ccccc3s2)[nH]1`?
pPAFAH inh: 40.8*; PAFAH1B3 inh: 3.9; ABHD4 inh: 4.4; PAFAH1B2 FP inh: 1.1; HTRA1 inh: 49.1*; PAFAH2 FP inh: 30.5*; pPAFAH FP conf: -2.9

Results for COc1ccc(NS(=O)(=O)c2cc(N=Nc3c(O)[nH]c(=O)[nH]c3=O)ccc2Cl)cc1 ?
pPAFAH inh: 16.8; PAFAH1B3 inh: 3.1; ABHD4 inh: 8.1; PAFAH1B2 FP inh: 7.4; HTRA1 inh: 4.8; PAFAH2 FP inh: 7.3

How did Cc1ccc(C2C(C#N)=C(N)Oc3c2sc2ccccc32)o1 (stereo not drawn) do in these assays?
pPAFAH inh: 37.8*; pPAFAH FP conf: 30.2*

How did COc1ccccc1CCn1cnc(-c2ccccc2)c1CC(C)C do in these assays?
ABHD4 inh: -11.7

Results for O=C(Nc1cccc(-c2csc(Nc3ccc(Cl)cc3)n2)c1)c1cc([N+](=O)[O-])cc(C(F)(F)F)c1 ?
pPAFAH inh: 40.5*; PAFAH1B3 inh: 49.4*; ABHD4 inh: 4.7; PAFAH1B2 FP inh: 39.3*; HTRA1 inh: -4.0; PAFAH2 FP inh: 52.5*; pPAFAH FP conf: 20.9

How did NC(=O)Cn1c(=O)n(Cc2ccco2)c(=O)c2c3c(sc21)CCCCC3 do in these assays?
pPAFAH inh: 36.4*; PAFAH1B3 inh: 1.3; ABHD4 inh: 4.5; PAFAH1B2 FP inh: 0.5; HTRA1 inh: 3.9; PAFAH2 FP inh: 13.2; pPAFAH FP conf: 15.2

Results for Cc1ccc(NC(=O)C(C)OC(=O)CCC2CCCCC2)cc1 (stereo not drawn) ?
pPAFAH inh: 42.9*; PAFAH1B3 inh: 5.6; ABHD4 inh: -0.4; PAFAH1B2 FP inh: 7.3; HTRA1 inh: -27.1; PAFAH2 FP inh: 2.9; pPAFAH FP conf: 8.3

What do the screens show for `O=C(Oc1ccc(-c2ccccc2)cc1)N1CCCCC1`?
pPAFAH inh: 44.2*; PAFAH1B3 inh: 3.3; ABHD4 inh: -7.9; PAFAH1B2 FP inh: 6.5; HTRA1 inh: -2.1; PAFAH2 FP inh: -0.1; pPAFAH FP conf: 80.7*

Results for CN(C)c1ccc(NC2=C([N+](=O)[O-])CS(=O)(=O)C2)cc1 ?
pPAFAH inh: 39.4*; PAFAH1B3 inh: 12.5; ABHD4 inh: 29.2; PAFAH1B2 FP inh: 1.6; HTRA1 inh: 21.1; PAFAH2 FP inh: 3.3; pPAFAH FP conf: 6.7

Results for Cc1nc(S/C(=C/c2ccc(-c3cc(Cl)ccc3C)o2)C(=O)O)n[nH]1 ?
pPAFAH inh: 46.8*; PAFAH1B3 inh: 25.3; ABHD4 inh: 9.9; PAFAH1B2 FP inh: 12.9; HTRA1 inh: 21.1; PAFAH2 FP inh: 27.5; pPAFAH FP conf: 56.4*

How did Cc1cc(=O)[nH]c(SCC(=O)Nc2nc(-c3ccccc3)cs2)n1 do in these assays?
pPAFAH inh: 3.8; PAFAH1B3 inh: 8.0; ABHD4 inh: -5.4; PAFAH1B2 FP inh: 4.2; HTRA1 inh: -23.2; PAFAH2 FP inh: 8.1

How did CCc1c(C(=O)C(C)O)c2n3c1CCC[C@@H]3CC2 (stereo partly drawn) do in these assays?
ABHD4 inh: 6.7

What do the screens show for `COCCN=C1Sc2nc3ccc(C)cc3cc2CN1Cc1ccco1`?
pPAFAH inh: 64.1*; PAFAH1B3 inh: -1.3; ABHD4 inh: -7.9; PAFAH1B2 FP inh: 6.1; HTRA1 inh: -13.4; PAFAH2 FP inh: 0.2; pPAFAH FP conf: 51.4*

Results for CSCCC(NC(=O)c1ccccc1)C(=O)N(C)CC(=O)Nc1ccc(N2CCOCC2)cc1 (stereo not drawn) ?
pPAFAH inh: 35.9*; PAFAH1B3 inh: 4.5; ABHD4 inh: 7.4; PAFAH1B2 FP inh: 2.6; HTRA1 inh: 1.8; PAFAH2 FP inh: 9.4; pPAFAH FP conf: 31.6*

What do the screens show for `CCCCC(=O)Nc1nc(C)c(-c2csc(Nc3ccccc3OC)n2)s1`?
pPAFAH inh: 17.4; PAFAH1B3 inh: 6.5; ABHD4 inh: -10.7; PAFAH1B2 FP inh: 9.2; HTRA1 inh: -0.1; PAFAH2 FP inh: -0.6

Results for COC(=O)C1CN(Cc2ccccc2)CCS(=O)(=O)N1Cc1ccc(C(F)(F)F)cc1 (stereo not drawn) ?
ABHD4 inh: -6.9

What do the screens show for `CCOc1ccc2nc3cc(NCc4ccc(OC)cc4)ccc3c(N)c2c1`?
pPAFAH inh: 38.5*; PAFAH1B3 inh: 17.5; PAFAH1B2 FP inh: 5.2; HTRA1 inh: 26.1; PAFAH2 FP inh: 12.4; pPAFAH FP conf: 11.1

Results for NCCCCNCCCN ?
pPAFAH inh: 62.2*; PAFAH1B3 inh: 14.2; ABHD4 inh: 6.2; PAFAH1B2 FP inh: 3.3; HTRA1 inh: 4.0; PAFAH2 FP inh: -4.2; pPAFAH FP conf: -0.2

Results for O=S1(=O)c2ccc(Br)cc2OC[C@@H](Cc2ccccc2)N1Cc1cn(Cc2ccc(F)cc2)nn1 ?
ABHD4 inh: -0.4

How did COc1ccc(NC(=O)c2c(F)cccc2F)cc1S(=O)(=O)Nc1ccc(Br)cc1 do in these assays?
pPAFAH inh: 35.7*; PAFAH1B3 inh: -8.2; ABHD4 inh: -39.4; PAFAH1B2 FP inh: -0.3; HTRA1 inh: -50.2; PAFAH2 FP inh: -12.0; pPAFAH FP conf: 28.4*

How did CC(Nn1cnnc1)c1cc(Cl)ccc1O (stereo not drawn) do in these assays?
pPAFAH inh: -4.1; PAFAH1B3 inh: 9.4; ABHD4 inh: 0.1; PAFAH1B2 FP inh: 0.2; HTRA1 inh: -3.1; PAFAH2 FP inh: 3.6
